Results taken from article PMC4806563 (Nature chemistry, 2016).

Columns and labels:
PGTs 141–144 = test: Glycan microarray on ACG slide, PGTs 141–144 binding; parameters: species or system human; conditions: panel of glycans I–XI on ACG slide
Procedure, shortened: (§1)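 Glycans I–XI carry a phosphonic acid tail and immobilize spontaneously and covalently on an aluminium oxide-coated glass (ACG) slide. Glycan concentration sets density and spacing. The printed array is incubated with antibody, then with a secondary antibody, and read by fluorescence. Surface dissociation constants (K_D surf) for glycan–antibody binding are derived from the signals.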

[1] = test system: DyLight649-conjugated donkey anti-human IgG antibody; test: NHS glycan array, binding of secondary antibody; conditions: NHS slide
PG16 [2] = test: Glycan microarray on ACG slide, PG16 binding; parameters: species or system human; conditions: ACG surface, 100 μM printed, serial dilution experiment
Procedure, shortened: as §1

PG16 [3] = test: Glycan microarray on NHS-activated glass slide, PG16 binding; parameters: species or system human; conditions: glycans printed at 100 μM

For `CC(=O)N[C@H]1[C@H](O[C@H]2[C@H](O)[C@@H](NC(C)=O)C(O)O[C@@H]2CO)O[C@H](CO)[C@@H](O[C@@H]2O[C@H](CO[C@H]3O[C@H](CO[C@H]4O[C@H](CO)[C@@H](O)[C@H](O)[C@@H]4O[C@H]4O[C@H](CO)[C@@H](O)[C@H](O)[C@@H]4O)[C@@H](O)[C@H](O[C@H]4O[C@H](CO)[C@@H](O)[C@H](O)[C@@H]4O[C@H]4O[C@H](CO)[C@@H](O)[C@H](O)[C@@H]4O)[C@@H]3O)[C@@H](O)[C@H](O[C@H]3O[C@H](CO)[C@@H](O)[C@H](O)[C@@H]3O[C@H]3O[C@H](CO)[C@@H](O)[C@H](O)[C@@H]3O[C@H]3O[C@H](CO)[C@@H](O)[C@H](O)[C@@H]3O)[C@@H]2O)[C@@H]1O` (stereo partly shown) [Man9GlcNAc2], the “PGTs 141–144 binding” value (PGTs 141–144) was “significant decrease in the affinity”.
In the case of Man4GlcAc2 [glycan 5], the “fluorescent signal from non-specific binding of secondary antibody” value [1] is reported as “strong fluorescent signal”.
With Man5GlcNAc2 [IV] the PG16 binding (PG16 [2]) was “unable to detect” and the PG16 binding (PG16 [3]) was “could not observe binding”.
